Assay [1] concerns HCT-116. Put plainly: Antitumor activity against human HCT-116 cells xenografted in immunodeficient Swiss athymic mouse assessed as maximum inhibition of tumor volume at 150 mg/kg/day, sc for 48 hrs on days 11 to 13 and measured on day 18 relative to control. The assay is classed as functional. The note with it: HCT-116, 192 h, time 8 day. The gist of the method: (§1)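 Male Swiss athymic nude mice, 8-12 wk; tumor cells (1×10^6-1×10^7, 50:50 Matrigel) implanted s.c. on flank. Randomized (n = 8-11) at 0.2-0.5 cm3. AZD1152 in Tris buffer pH 9, or vehicle (0.3 mol/L Tris), by 48-h s.c. osmotic mini-pump infusion (two 24-h pumps in sequence). Caliper volumes up to 3×/week; growth inhibition from change in control vs treated volume; one-tailed t test.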
For orientation: In xenograft studies the graft and the host belong to different species.

For assay [2], the system named is SW-620. Briefly: Antitumor activity against human SW620 cells xenografted in nude athymic rat assessed as increase in cleaved caspase-3 at 25 mg/kg/day, iv for 4 consecutive days and measured on 9 day by H&E staining based immunohistochemistry analysis. The class given is functional, organism-based. A digest of the protocol:
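Nude rats bearing SW620 tumors received i.v. AZD1152 at 25 mg/kg/d or vehicle on days 1-4 (n = 3 per time point). Tumor sections were immunostained for cleaved caspase-3 (HRP polymer). The percentage area of brown staining per field was quantified by color-threshold image analysis over six fields per section at ×20.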

Assay [3] has as its system HCT-116. Briefly: Antitumor activity against human HCT-116 cells xenografted in immunodeficient Swiss athymic mouse assessed as inhibition of tumor volume at 150 mg/kg/day, sc for 48 hrs on days 11 to 13 and measured on day 25 relative to control. The assay is classed as functional. The note with it: HCT-116, 360 h, time 15 day. The gist of the method:
as §1

Assay [4] has as its system SW-620. Briefly: Antitumor activity against human SW620 cells xenografted in immunodeficient Swiss athymic mouse assessed as maximum inhibition of tumor volume at 10 mg/kg/day, sc for 48 hrs on days 7 to 9 and measured on day 10 relative to control. The assay is classed as functional. Conditions: SW-620, 96 h, time 4 day. A digest of the protocol: as §1
Assay [5] deals with SW-620. Put plainly: Antitumor activity against human SW620 cells xenografted in Swiss nude mouse assessed as inhibition in PhH3 level at 2.5 mg/kg/day, sc measured over 48 hrs by flow cytometry analysis relative to control. The class given is functional. The gist of the method: (§2)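 Male nude mice with palpable s.c. SW620 tumors (n = 4/group) received AZD1152 (0.5-150 mg/kg/d) or vehicle by constant 48-h s.c. mini-pump infusion. Tumors were then excised, fixed and disaggregated. Flow cytometry with propidium iodide gave DNA content (2N, 4N, >4N), and rabbit anti-PhH3 with fluorescein anti-rabbit IgG gave PhH3-positive cells (%).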

Another assay has as its system A549. Put plainly: Antitumor activity against human A549 cells xenografted in immunodeficient Swiss athymic mouse assessed as maximum inhibition of tumor volume at 150 mg/kg/day, sc for 48 hrs on days 13 to 15 and measured on day 26 relative to control. The class given is functional. Conditions: A549, 336 h, time 14 day. A digest of the protocol: as §1
Assay [6] relates to SW-620. Briefly: Antitumor activity against human SW620 cells xenografted in immunodeficient Swiss athymic mouse assessed as maximum inhibition of tumor volume at 25 mg/kg/day, ip for 4 days on days 6 to 9 and measured on day 13 relative to control. The assay is classed as functional. Conditions: SW-620, 192 h, time 8 day. A digest of the protocol: (§3)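 Male Swiss nude mice bearing s.c. flank SW620 xenografts (cells in Matrigel), randomized (n = 8-11) at 0.2-0.3 cm3. AZD1152 in Tris buffer pH 9, or vehicle, given as a once-daily i.v. or i.p. bolus. Caliper volumes up to 3×/week; inhibition from change in control vs treated volume; one-tailed t test.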

Assay [7] concerns SW-620. Put plainly: Antitumor activity against human SW620 cells xenografted in Swiss nude mouse assessed as reduction in proportion of PhH3-positive cells within the G2-M phase at 70 mg/kg/day, sc measured over 48 hrs by flow cytometry analysis. The class given is functional, organism-based. The gist of the method: as §2
The test system of assay [8] is SW-620. Briefly: Antitumor activity against human SW620 cells xenografted in nude athymic rat assessed as morphologic change at 25 mg/kg/day, iv for 4 consecutive days and measured on 5 day by H&E staining based immunohistochemistry analysis. The assay is classed as functional, organism-based. The gist of the method:
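Nude rats bearing SW620 tumors were dosed i.v. with AZD1152 at 25 mg/kg/d or with vehicle on days 1-4. Subgroups (n = 3) were killed at set days. Tumor and bone marrow sections were H&E-stained and examined histologically.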

For assay [9], the system named is SW-620. Briefly: Antitumor activity against human SW620 cells xenografted in immunodeficient Swiss athymic mouse assessed as inhibition of tumor volume at 25 mg/kg/day, iv for 3 days on days 6 to 8 and measured on day 24 relative to control. The class given is functional. Conditions: SW-620, 456 h, time 19 day. The gist of the method: as §3
Assay [10] has as its system SW-620. Put plainly: Antitumor activity against human SW620 cells xenografted in immunodeficient Swiss athymic mouse assessed as maximum inhibition of tumor volume at 25 mg/kg/day, iv for 3 days on days 6 to 8 and measured on day 13 relative to control. The class given is functional. Conditions: SW-620, 192 h, time 8 day. A digest of the protocol:
as §3

Assay [11] deals with SW-620. Put plainly: Antitumor activity against human SW620 cells xenografted in immunodeficient Swiss athymic mouse assessed as inhibition of tumor volume at 10 mg/kg/day, sc for 48 hrs on days 7 to 9 and measured on day 23 relative to control. The class given is functional. Conditions: SW-620, 408 h, time 17 day. The gist of the method:
as §1

Assay [12] concerns Calu-6. Briefly: Antitumor activity against human Calu-6 cells xenografted in immunodeficient Swiss athymic mouse assessed as maximum inhibition of tumor volume at 150 mg/kg/day, sc for 48 hrs on days 20 to 22 and measured on day 29 relative to control. The assay is classed as functional. Conditions: Calu-6, 240 h, time 10 day. A digest of the protocol:
as §1

For assay [13], the system named is Calu-6. Briefly: Antitumor activity against human Calu-6 cells xenografted in immunodeficient Swiss athymic mouse assessed as inhibition of tumor volume at 150 mg/kg/day, sc for 48 hrs on days 20 to 22 and measured on day 41 relative to control. The class given is functional. Conditions: Calu-6, 528 h, time 22 day. The gist of the method:
as §1

For assay [14], the system named is SW-620. Briefly: Antitumor activity against human SW620 cells xenografted in immunodeficient Swiss athymic mouse assessed as maximum inhibition of tumor volume at 150 mg/kg/day, sc for 48 hrs on days 7 to 9 and measured on day 23 relative to control. The assay is classed as functional. The note with it: SW-620, 408 h, time 17 day. A digest of the protocol:
as §1

Assay [15] deals with SW-620. Briefly: Antitumor activity against human SW620 cells xenografted in Swiss nude mouse assessed as reduction in PhH3 at Ser10 residue at 70 mg/kg/day, sc over 48 hrs by immunohistochemistry analysis. The class given is functional, organism-based. The gist of the method:
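Male nude mice bearing SW620 tumors (n = 4/group) had 48-h s.c. mini-pump infusion of AZD1152 (70 mg/kg/d) or vehicle. Excised tumor sections were stained with H&E, or immunostained for PhH3 Ser10 with rabbit polyclonal antibody, HRP-polymer detection and hematoxylin counterstain.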

A further assay has as its system HL-60. Briefly: Antitumor activity against human HL-60 cells xenografted in immunodeficient Swiss athymic mouse assessed as inhibition of tumor volume at 150 mg/kg/day, sc for 48 hrs on days 16 to 18 and measured on day 35 relative to control. The class given is functional. The note with it: HL-60, 480 h, time 20 day. A digest of the protocol:
as §1

Assay [16] relates to SW-620. Briefly: Antitumor activity against human SW620 cells xenografted in immunodeficient Swiss athymic mouse assessed as inhibition of tumor volume at 150 mg/kg/day, sc for 48 hrs on days 7 to 9 and measured on day 23 relative to control. Conditions: SW-620, 408 h, time 17 day. The class given is functional. A digest of the protocol: as §1
Assay [17] relates to SW-620. Put plainly: Antitumor activity against human SW620 cells xenografted in Swiss nude mouse assessed as accumulation in proportion of 4N DNA content at 70 mg/kg/day, sc over 48 hrs by flow cytometry analysis relative to control. The class given is functional. A digest of the protocol:
as §2

One compound from ChEMBL document CHEMBL5715941, “AZD1152, a selective inhibitor of Aurora B kinase, inhibits human tumor xenograft growth by inducing apoptosis” (Clin Cancer Res, 2007) can be followed below.

The structures appear in SMILES notation. Calls of active or inactive are those of the source.

A word on the inhibition in vivo: it is how much of the control response was suppressed. With `CCN(CCCOc1ccc2c(Nc3cc(CC(=O)Nc4cccc(F)c4)[nH]n3)ncnc2c1)CCOP(=O)(O)O` [BARASERTIB], the inhibition in vivo at 150 mg/kg/day in the assay on HCT-116 [1] was 93%; in the assay on HCT-116 [3] it was 74%; in the assay on A549, 79%; in the assay with Calu-6 [12] it was 67%; in the assay with Calu-6 [13], 55%; in the assay on SW-620 [14], 87%. Moreover, the results for the inhibition in vivo at 150 mg/kg/day in the assay with HL-60 and with SW-620 [16] were above 100% and 87%, respectively. Further, the outcome in the assay on SW-620 [2], in the assay on SW-620 [7], with SW-620 [8] and in the assay on SW-620 [15] was Active. The inhibition in vivo at 10 mg/kg/day with SW-620 [4] is 55%; in the assay on SW-620 [11], 28%. Moreover, in the assay on SW-620 [5], the inhibition in vivo at 2.5 mg/kg/day is 69%. The inhibition in vivo at 25 mg/kg/day in the assay on SW-620 [6] came to 65%; in the assay with SW-620 [9], 47%; in the assay on SW-620 [10], 91%. The Activity in the assay on SW-620 [17] came out at 56%.
